# Measurements pooled from the literature.
# Lines come from different studies, so protocols differ.
# Target: MAP kinase-activated protein kinase 2 (MAPKAPK2, Homo sapiens, UniProt P49137)
SMILES,read-out,action,technique,concentration,quantity,value
COc1ccc2oc(-c3ccc4nc(N)oc4c3)c/c(=N\c3ccccc3NC(=O)CCN)c2c1,binding,,,1 µM,remaining binding,103%
C=CC(=O)N1CCC([C@@H]2CCNc3c(C(N)=O)c(-c4ccc(Oc5ccccc5)cc4)nn32)CC1,enzyme activity,inhibitor,,1 µM,inhibition,29%
CCCCC(=O)Nc1ccc(-c2ccc3ncn(CCC)c(=O)c3c2)cn1,binding,,competition with immobilised ligand,0.5 µM,remaining binding,100%
C#Cc1cnc(Nc2ccnc(CO)c2)nc1Nc1ccccc1S(C)(=O)=NC#N (stereo not drawn),cell-free assay,,,1 µM,remaining signal,100%
CN1CCN(C(=O)c2ccc(NC(=O)Nc3ccc(N(C)c4ccnc(Nc5ccc(CS(C)(=O)=O)cc5)n4)cc3)cc2)CC1,binding,,,1 µM,remaining binding,100%
N#Cc1ccc(NC(=O)Nc2ccccc2)cc1,cell-free assay,,competition with immobilised ligand,25 µM,remaining binding,65%
C1=C/COCc2cc(ccc2OCCN2CCCC2)Nc2nccc(n2)-c2cccc(c2)COC/1,binding,,,0.1 µM,remaining binding,100%
C=CC(=O)N1CCC[C@@H](n2nc(-c3ccc(Oc4ccccc4)cc3)c3c(N)ncnc32)C1,enzyme activity,inhibitor,,1 µM,inhibition,0%
COc1ccc2[nH]c3c4[nH]c5ccc(OC)cc5c4c4c(c3c2c1)C(=O)NC4=O,binding,,,1 µM,remaining binding,100%
